Compound activity deposited in PubChem by several laboratories.
Arbovirus inh: arbovirus infection inhibition; arbovirus infection cell-based antiviral screen; inhibition, % at 10 µM; actives 0.37% (n = 200,000); in the data active = inhibition above about 30%
Hck Nef HTS: blocks Nef-activated human Hck kinase; Recombinant Hck-YEEI plus Nef, Z-Lyte FRET kinase assay; inhibition, % at 20 µM; actives 0.68% (n = 220,000); AID 463187;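 active = Hck-Nef kinase inhibition above about 50%, limit read from the data; inactive = inhibition below that limit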
Target sequence (P08631 whole entry, looked up): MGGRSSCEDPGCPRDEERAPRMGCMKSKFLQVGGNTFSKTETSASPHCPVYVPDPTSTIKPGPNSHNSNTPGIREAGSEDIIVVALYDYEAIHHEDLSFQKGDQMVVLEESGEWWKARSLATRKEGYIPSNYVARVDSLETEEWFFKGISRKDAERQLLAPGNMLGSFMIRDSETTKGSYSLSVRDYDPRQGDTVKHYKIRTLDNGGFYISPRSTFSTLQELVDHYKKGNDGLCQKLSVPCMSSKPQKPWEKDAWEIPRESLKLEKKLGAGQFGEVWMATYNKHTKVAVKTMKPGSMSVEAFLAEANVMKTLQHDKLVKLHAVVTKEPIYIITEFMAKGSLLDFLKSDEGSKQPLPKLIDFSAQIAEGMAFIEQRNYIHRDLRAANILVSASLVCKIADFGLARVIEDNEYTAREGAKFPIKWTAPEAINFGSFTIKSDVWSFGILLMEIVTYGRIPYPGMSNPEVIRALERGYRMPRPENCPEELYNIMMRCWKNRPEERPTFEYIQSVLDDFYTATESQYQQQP
WT yeast gro inh: growth inhibition of WT yeast, mitochondrial fusion screen; mitochondrial fusion phenotypic screen, WT strain; inhibition, % at 10 µM; actives 2.1% (n = 190,000); AID 1362; in the data active = inhibition above about 58%; tested in S. cerevisiae
p47phox inh: p47phox (human) inhibition; p47phox/p22phox peptide binding, fluorescence polarization, 2 h; actives 0.53% (n = 220,000); AID 1274; P14598; inhibition, % at 24.7 µM;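 active = inhibition above about 30%, limit read from the data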
Biofilm kill mix: mixture kills Candida albicans biofilm cells | AID 1242 | inhibition, % at 7.6 µM | actives 0.02% (n = 120,000) | C. albicans biofilm persisters + clotrimazole, fluorescence viability; primary screen in compound mixtures of four per well;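 note: compounds exposed to preformed 24 h biofilms for 48 h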
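Test system: C. albicans CAF4-2 wild-type biofilms; buffer or medium: RPMI/MOPS medium, pH 7.0; schedule: 24 h biofilm formation, then 48 h compound exposure, 37 °C; detection: Alamar Blue fluorescence; measure: percent inhibition of biofilm viability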
RAM network inh: yeast RAM network inhibition | S. cerevisiae dse1pr::URA3 reporter, 5-FOA growth OD615, 2 d; analog-sensitive cbk1-as2 kinase mutant strain | inhibition, % at 50 µM | actives 1.8% (n = 190,000);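 active = inhibition above a set limit, 3 SD over mean compound inhibition, cut at about 8.4% in these data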;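 note: inhibition rescues growth on 5-FOA so higher OD means more RAM inhibition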
RAM efflux-def: restores 5-FOA growth of efflux-deficient yeast | shares compounds with RAM network inh | S. cerevisiae efflux-deficient reporter strain, 5-FOA growth OD615, 2 days | max inhibition, % | 1,200 tested, under 10 active | AID 1305; call rule not given here
Of the large screens only hits and unclear results are named; the others gave an inactive call (follow-up assays come after a bar, where shown). Rows were chosen to be rich in hits. Some 4.6% of all compounds tested hit in one or more screens of this group.

CCCCC(=O)Nc1cccc(-c2csc(-c3ccccc3)n2)c1	RAM network inh 18.5 | RAM efflux-def inactive
C=CC[n+]1c(/C=C2\C=Cc3cc(C)ccc3N2CC)ccc2ccccc21	none
Cc1nn(-c2ccccc2)c(Cl)c1/C=C1\N=C(c2ccccc2)OC1=O	none (no result: Arbovirus inh, WT yeast gro inh, p47phox inh, Biofilm kill mix, RAM network inh)
COCCOC(=O)c1c(C)oc2ccc(OC(=O)COc3c(F)c(F)c(F)c(F)c3F)cc12	RAM network inh 16.0 (no result: Biofilm kill mix) | RAM efflux-def inactive
CCN(CC)C(=O)Cn1ccc(NC(C)=O)nc1=O	none (no result: Arbovirus inh, WT yeast gro inh, RAM network inh)
COC(=O)c1ccc(CSc2nc(-c3ccco3)cc(C(F)(F)F)n2)o1	RAM network inh 17.8 (no result: Biofilm kill mix) | RAM efflux-def inactive
COc1ccc(N(CC(=O)NCCSCc2ccco2)S(=O)(=O)c2ccc(C)cc2)cc1	RAM network inh 14.8 | RAM efflux-def inactive
O=C(NCCSCc1ccccc1)c1ccc(C2SCC(=O)N2Cc2ccccc2)cc1 (centres undefined)	RAM network inh 12.1 (no result: Biofilm kill mix) | RAM efflux-def inactive
O=C(CNS(=O)(=O)c1c(Cl)cccc1Cl)OCc1csc(-c2ccccc2)n1	RAM network inh 12.7 | RAM efflux-def inactive
CCOC(=O)C1CCN(c2nc3c(C)cccn3c(=O)c2/C=C(\C#N)S(=O)(=O)c2ccccc2)CC1	none (no result: Arbovirus inh, WT yeast gro inh, RAM network inh)
O=C(O)CC1S/C(=N/N=C/c2ccc(Br)cc2)N(c2ccccc2)C1=O (centres undefined)	RAM network inh 12.9 | RAM efflux-def inactive
CC(C)(C)c1ccc(C(CC(=O)O)NC(=O)CCCc2ccccc2)cc1 (centres undefined)	none
CCOC(=O)/C=C1\SCC(=O)N1CCOc1cccc(Br)c1	none (no result: Biofilm kill mix)
COc1ccc(Nc2nc(-c3cccs3)nc3ccccc23)cc1	none
O=C(CNS(=O)(=O)c1ccc2ccccc2c1)OCc1csc(-c2ccccc2)n1	RAM network inh 14.1 | RAM efflux-def inactive
C=CCOC(=O)C1=C(C)NC(SCC)=C(C#N)C1c1ccc(Cl)cc1 (centres undefined)	RAM network inh 12.5 (no result: Biofilm kill mix) | RAM efflux-def inactive
COc1ccccc1C(=O)NC(=S)Nc1ccc(S(=O)(=O)N2CCN(C)CC2)cc1	none
CC(C)CN(CC(C)C)c1ccc(/C=N/n2cnnc2)cc1[N+](=O)[O-]	none
Nc1nnc(SCC(=O)c2cccc([N+](=O)[O-])c2)s1	none
O=C(c1ccco1)N(CC1CCCO1)c1nc(-c2ccccc2)cs1 (centres undefined)	none (no result: Biofilm kill mix)
Cc1ccc(S(=O)(=O)Cn2nnnc2CN(Cc2ccco2)Cc2cccs2)cc1	RAM network inh 11.8 (no result: Biofilm kill mix) | RAM efflux-def inactive
COC(=O)/C(=C/c1ccc(F)cc1)NC(C)=O	none
O=C(O)Cc1cn(Cc2cccc(Cl)c2)c2ccccc12	none
CN1C(=O)c2ccccc2C(C(=O)O)C1c1cn(C)c2ccccc12 (centres undefined)	none (no result: Biofilm kill mix)
S=C(Nc1ccc2c(c1)OCO2)N1CCN(Cc2ccco2)CC1	none
O=C(COC(=O)CC(c1ccccc1)c1ccccc1)NCc1ccc(Cl)cc1	WT yeast gro inh 63.4, RAM network inh 13.3 | RAM efflux-def inactive
Cc1cc([N+](=O)[O-])ccc1NCc1ccccc1	none (no result: Biofilm kill mix)
COc1ccc(C2C(=O)N(C3CCCCC3)CC(=O)N2Cc2ccco2)cc1 (centres undefined)	none (no result: Biofilm kill mix)
Cc1ccc(C)c(SCC(=O)OCC(=O)NCc2ccccc2)c1	none
CS(=O)(=O)N(Cc1ccc(C(=O)NCCSCc2ccco2)cc1)c1ccccc1	RAM network inh 11.7 (no result: Biofilm kill mix) | RAM efflux-def inactive
CC(=O)N1CCN(c2nnnn2-c2ccccc2)CC1	none (no result: Biofilm kill mix)
Cc1noc(C)c1COc1cccc(C(=O)Nc2ccc(OCc3ccccc3)cc2)c1	RAM network inh 11.9 (no result: Biofilm kill mix) | RAM efflux-def inactive
CCCCN(CCCC)S(=O)(=O)c1ccc(NC(=O)c2cccs2)cc1	RAM network inh 16.2 (no result: Biofilm kill mix) | RAM efflux-def inactive
C/C(=N\NC(=S)NCc1ccccc1)c1ccc(C(C)(C)C)cc1	WT yeast gro inh 63.2, RAM network inh 11.5 | RAM efflux-def inactive
COc1cc2c(cc1NC(=O)CSCC(=O)O)oc1ccccc12	none (no result: Biofilm kill mix)
CCCN(CC1CC1)C(=O)COC(=O)c1ccc(CNS(=O)(=O)c2ccc(F)c(Cl)c2)cc1	RAM network inh 11.9 | RAM efflux-def inactive
Cc1oc2ccc(OC(=O)COc3c(F)c(F)c(F)c(F)c3F)cc2c1C(=O)OC(C)C	RAM network inh 13.3 | RAM efflux-def inactive
O=[N+]([O-])c1ccc(CN2CCOCCOCCOCC2)cc1	none
Cc1ccc(C)c(N2CCN(C(=O)C3CCN(S(=O)(=O)c4c(C)noc4C)CC3)CC2)c1	none (no result: Arbovirus inh, WT yeast gro inh, RAM network inh)
O=C(Nc1cccnc1)NC1CCCCC1	none
CCOc1ccc(CNC(=O)c2ccc(Sc3ccc(Cl)cc3)c(NC(C)=O)c2)cc1	none
Cc1c(C(=O)N2CCC(C)CC2)sc2ncnc(N3CCN(c4ccccc4)CC3)c12	none (no result: Biofilm kill mix)
O=C1Nc2ccccc2/C1=N\N=C\C1=C(N2CCOCC2)C(=C\c2ccccc2)/CC1	WT yeast gro inh 60.7, RAM network inh 12.6 (no result: Biofilm kill mix) | RAM efflux-def inactive
C=CCn1c(SCC(=O)/C(C#N)=C(\C)N)nc2sc(CC)cc2c1=O	RAM network inh 12.8 (no result: Biofilm kill mix) | RAM efflux-def inactive
O=C(Nc1nc2ccccc2[nH]1)C1CCCC1	none
COc1ccc(-n2c(=O)[nH]cc(C(=O)Nc3ccc(NC(C)=O)cc3)c2=O)cc1	none (no result: Arbovirus inh, WT yeast gro inh, p47phox inh, Biofilm kill mix, RAM network inh)
Cc1cccc(CC2S/C(=N/c3cccc(C)n3)NC2=O)c1 (centres undefined)	none (no result: Arbovirus inh, WT yeast gro inh, RAM network inh)
O=C(c1ccccc1)c1sc(N2CCCCCC2)nc1-c1ccccc1	RAM network inh 11.6 (no result: Biofilm kill mix) | RAM efflux-def inactive
Cc1ccc(-c2csc(N(CC3CCCO3)C(=O)c3ccco3)n2)cc1 (centres undefined)	WT yeast gro inh 69.4, RAM network inh 13.3 | RAM efflux-def inactive
CC1(C)CC(=O)C2=C(C1)c1c(ccc3ccccc13)NC2c1ccco1 (centres undefined)	RAM network inh 15.8 (no result: Biofilm kill mix) | RAM efflux-def inactive
Cc1cc(OCc2nnc(SCC(=O)OC3CCCCC3)o2)ccc1Cl	RAM network inh 11.7 (no result: Biofilm kill mix) | RAM efflux-def inactive
N#C/C(=C\c1ccc(-c2ccc(S(=O)(=O)N3CCOCC3)cc2)o1)C(=O)NC1CC1	RAM network inh 13.0 | RAM efflux-def inactive
C=CCN=C(C)C1=C(O)C(C)OC1=O (centres undefined)	none
CC(C)(C)c1ccc(Cn2cnc(-c3ccc([N+](=O)[O-])cc3)c2)cc1	none
CCCCCOc1ccc(NC(=O)c2cc(SC)ccc2Cl)cc1	RAM network inh 13.1 | RAM efflux-def inactive
Nc1nc(SCC(=O)NCc2ccc(F)cc2)[nH]c(=O)c1NC(=O)c1ccc(Cl)cc1	RAM network inh 11.7 | RAM efflux-def inactive
O=C(c1cccs1)N(CC1CCCO1)c1nc(-c2ccccc2)cs1 (centres undefined)	RAM network inh 16.1 (no result: Biofilm kill mix) | RAM efflux-def inactive
CCOC(=O)c1ccccc1NC(=O)c1c(O)c2ccccc2n(CC)c1=O	RAM network inh 11.4 (no result: Biofilm kill mix) | RAM efflux-def inactive
